Values after ≈ are worked out from the molar mass of the structure shown.
How the values were obtained:
[1] = tested on: Bacillus subtilis; experiment: Antibacterial activity against penicillin-susceptible Bacillus subtilis ATCC 9372 assessed as bacterial growth inhibition incubated for 24 hrs by CLSI protocol based broth microdilution method; type: functional
[2] = tested on: Bacillus pumilus; experiment: Antibacterial activity against penicillin-susceptible Bacillus pumilus CMCC 63202 assessed as bacterial growth inhibition by broth dilution method; type: functional; conditions: time 24 hrs
Method in brief: (§1)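 Broth microdilution in Mueller Hinton broth. A 0.5 McFarland suspension was diluted tenfold, giving an inoculum of 1.5 × 10⁷ cfu/mL. This was added to 2-fold serial compound dilutions from […]. Plates were incubated aerobically at 37 °C for 24 h. MIC was the lowest concentration with no visible turbidity.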

[3] = tested on: Staphylococcus aureus; experiment: Antibacterial activity against erythromycin-susceptible Staphylococcus aureus ATCC 25923 assessed as bacterial growth inhibition incubated for 24 hrs by CLSI protocol based broth microdilution method; type: functional
[4] = tested on: Streptococcus pyogenes; experiment: Antibacterial activity against erythromycin-susceptible Streptococcus pyogenes clinical isolate 1 assessed as bacterial growth inhibition incubated for 24 hrs by CLSI protocol based broth microdilution method; type: functional
[5] = tested on: Pseudomonas aeruginosa; experiment: Antibacterial activity against penicillin-susceptible Pseudomonas aeruginosa ATCC27853 assessed as bacterial growth inhibition incubated for 24 hrs by CLSI protocol based broth microdilution method; type: functional
[6] = tested on: Escherichia coli; experiment: Antibacterial activity against penicillin-susceptible Escherichia coli ATCC 25922 assessed as inhibition of bacterial growth measured by broth microdilution method; type: functional; conditions: time 24 hrs; method in brief: as §1
[7] = tested on: Staphylococcus aureus; experiment: Antibacterial activity against methicillin-resistant Staphylococcus aureus ATCC 43300 assessed as inhibition of bacterial growth by broth microdilution method; type: functional; conditions: time 24 hrs
Method in brief: (§2)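 Broth microdilution MIC. A 0.5 McFarland suspension was diluted 10-fold and added at 1.5 × 10⁷ cfu/mL to 2-fold dilutions (0.125–64) in Mueller Hinton broth. Incubated aerobically 24 h at 37 °C. MIC was the lowest concentration with no visible turbidity.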

[8] = tested on: Staphylococcus aureus; experiment: Antibacterial activity against penicillin-resistant Staphylococcus aureus assessed as inhibition of bacterial growth measured by broth microdilution method; type: functional; conditions: time 24 hrs; method in brief: as §2
[9] = tested on: Staphylococcus aureus; experiment: Antibacterial activity against Staphylococcus aureus assessed as inhibition of bacterial growth measured by broth microdilution method; type: functional; conditions: time 24 hrs; method in brief: as §1
[10] = tested on: Staphylococcus epidermidis; experiment: Antibacterial activity against penicillin-resistant Staphylococcus epidermidis assessed as inhibition of bacterial growth measured by broth microdilution method; type: functional; conditions: time 24 hrs
[11] = tested on: Streptococcus pyogenes; experiment: Antibacterial activity against erythromycin-resistant Streptococcus pyogenes 2 assessed as bacterial growth inhibition incubated for 24 hrs by CLSI protocol based broth microdilution method; type: functional
[12] = tested on: Enterococcus faecalis; experiment: Antibacterial activity against vancomycin-susceptible Enterococcus faecalis ATCC 29212 assessed as bacterial growth inhibition incubated for 24 hrs by CLSI protocol based broth microdilution method; type: functional
[13] = tested on: Enterococcus faecalis; experiment: Antibacterial activity against vancomycin-resistant Enterococcus faecalis ATCC 51299 assessed as bacterial growth inhibition incubated for 24 hrs by CLSI protocol based broth microdilution method; type: functional
[14] = tested on: Enterococcus faecium; experiment: Antibacterial activity against vancomycin-resistant Enterococcus faecium ATCC 51559 assessed as bacterial growth inhibition incubated for 24 hrs by CLSI protocol based broth microdilution method; conditions: ATCC 51559, 24 h
[15] = tested on: Enterococcus faecium; experiment: Antibacterial activity against vancomycin-susceptible Enterococcus faecium ATCC19434 assessed as bacterial growth inhibition incubated for 24 hrs by CLSI protocol based broth microdilution method; conditions: ATCC19434, 24 h

SMILES | MIC [1] [µg/mL] | MIC [2] [µg/mL] | MIC [3] [µg/mL] | MIC [4] [µg/mL] | MIC [5] [µg/mL] | MIC [6] [µg/mL] | MIC [7] [µg/mL] | MIC [8] [µg/mL] | MIC [9] [µg/mL] | MIC [10] [µg/mL] | MIC [11] [µg/mL] | MIC [12] [µg/mL] | MIC [13] [µg/mL] | MIC [14] [µg/mL] | MIC [15] [µg/mL]
C[n+]1c2ccccc2c(-c2ccc(C(F)(F)F)cc2)c2ccccc21.[I-] | 4 | 16 | 1 | 1 | > 64 | > 64 | 4 | 64 | 2 | 32 | 2 |  |  |  | 
COc1ccccc1C#Cc1c2ccccc2[n+](C)c2ccccc12.[I-] | 8 | 2 | 8 | 16 | > 64 | > 64 | 8 | 16 | 4 | 16 | 16 |  |  |  | 
C[n+]1c2ccccc2c(Nc2ccncn2)c2ccccc21.[Cl-] | 16 | 64 | 16 | > 64 | > 64 | > 64 | 32 | > 64 | 32 | > 64 | > 64 |  |  |  | 
CCCCCCCCNc1c2ccccc2[n+](C)c2ccccc12.[Cl-] | 16 | 16 | 8 | 16 | > 64 | > 64 | 16 | 4 | 8 | 16 | 16 |  |  |  | 
C[n+]1c2ccccc2c(/C=C/c2ccc(Cl)cc2)c2ccccc21.[I-] | 2 | 1 | 1 | 1 | > 64 | > 64 | 2 | 4 | 2 | 2 | 1 |  |  |  | 
COc1ccc(-c2c3ccccc3[n+](C)c3ccccc23)cc1.[I-] | 8 | 16 | 4 | 8 | > 64 | > 64 | > 64 | > 64 | 8 | > 64 | 16 |  |  |  | 
CCCOc1ccc(C#Cc2c3ccccc3[n+](C)c3ccccc23)cc1.[I-] | 4 | 4 | 4 | 16 | > 64 | > 64 | 4 | 16 | 4 | 8 | 16 |  |  |  | 
C[n+]1c2ccccc2cc2ccccc21.[I-] | > 64 | > 64 | > 64 | > 64 | > 64 | > 64 | > 64 |  | > 64 | > 64 | > 64 | > 64 | > 64 | > 64 | > 64
Cc1cccc(-c2c3ccccc3[n+](C)c3ccccc23)c1.[I-] | 8 | 16 | 1 | 4 | > 64 | > 64 | 64 | > 64 | 4 | > 64 | 16 |  |  |  | 
C[n+]1c2ccccc2c(/C=C/c2ccc(Br)cc2)c2ccccc21.[I-] | 1 | 1 | 0.5 | 0.25 | > 64 | 64 | 2 | 4 | 1 | 2 | 0.5 |  |  |  | 
C[n+]1c2ccccc2c(/C=C/c2ccc(F)cc2)c2ccccc21.[I-] | 2 | 2 | 1 | 0.5 | > 64 | > 64 | 8 | 16 | 2 | 8 | 0.5 |  |  |  | 
C[n+]1c2ccccc2c(C#Cc2ccc(-c3ccccc3)cc2)c2ccccc21.[I-] | 8 | 8 | 8 | 16 | > 64 | > 64 | 16 | 16 | 16 | 8 | 16 |  | > 64 | > 64 | 
CCOc1ccc(C#Cc2c3ccccc3[n+](C)c3ccccc23)cc1.[I-] | 4 | 4 | 4 | 16 | > 64 | > 64 | 4 | 8 | 4 | 8 | 8 |  |  |  | 
COc1cccc(-c2c3ccccc3[n+](C)c3ccccc23)c1.[I-] | 16 | 32 | 4 | 8 | > 64 | > 64 | > 64 | > 64 | 8 | > 64 | 32 |  |  |  | 
CCc1ccc(/C=C/c2c3ccccc3[n+](C)c3ccccc23)cc1.[I-] | 1 | 1 | 0.5 | 0.5 | > 64 | 64 | 2 | 8 | 1 | 4 | 1 |  |  |  | 
CCCCCCCNc1c2ccccc2[n+](C)c2ccccc12.[Cl-] | 32 | 32 | 16 | 16 | > 64 | > 64 | 32 | 16 | 16 | 32 | 32 |  |  |  | 
CN[C@H](CC(C)C)C(=O)N[C@H]1C(=O)N[C@@H](CC(N)=O)C(=O)N[C@H]2C(=O)N[C@H]3C(=O)N[C@H](C(=O)N[C@H](C(=O)O)c4cc(O)cc(O)c4-c4cc3ccc4O)[C@H](O)c3ccc(c(Cl)c3)Oc3cc2cc(c3O[C@@H]2O[C@H](CO)[C@@H](O)[C@H](O)[C@H]2O[C@H]2C[C@](C)(N)[C@H](O)[C@H](C)O2)Oc2ccc(cc2Cl)[C@H]1O [VANCOMYCIN] | 0.5 (≈ 0.345 µM) | 2 (≈ 1.38 µM) |  | 0.25 (≈ 0.173 µM) | > 64 | > 64 |  |  |  |  | 1 (≈ 0.69 µM) |  |  |  | 2 (≈ 1.38 µM)
CCCCc1ccc(/C=C/c2c3ccccc3[n+](C)c3ccccc23)cc1.[I-] | 1 | 0.5 | 1 | 0.5 | > 64 | > 64 | 8 | 8 | 2 | 2 | 0.5 |  |  |  | 
C[n+]1c2ccccc2c(-n2cccc2)c2ccccc21.[Cl-] | 64 | 64 | 32 | 16 | > 64 | > 64 | > 64 | 64 | 64 | > 64 | 64 |  |  |  | 
COc1ccc2cc3[n+](cc2c1OC)CCc1cc2c(cc1-3)OCO2.[Cl-] [BERBERINE CHLORIDE] | > 64 | > 64 | 64 | > 64 | > 64 | > 64 | > 64 |  | > 64 | > 64 | 64 | > 64 | > 64 | > 64 | > 64
CCCCCCNc1c2ccccc2[n+](C)c2ccccc12.[Cl-] | 64 | 64 | 64 | 32 | > 64 | > 64 | 64 | 64 | 64 | 64 | 32 |  |  |  | 
COc1ccc(C#Cc2c3ccccc3[n+](C)c3ccccc23)cc1.[I-] | 4 | 4 | 4 | 16 | > 64 | > 64 | 8 | 16 | 4 | 16 | 16 |  |  |  | 
C[n+]1c2ccccc2c(/C=C/c2ccc(-c3ccccc3)cc2)c2ccccc21.[I-] | 1 | 2 | 0.5 | 0.5 | > 64 | 32 | 2 | 4 | 1 | 2 | 0.5 |  |  |  | 

Reference: ChEMBL document CHEMBL4837210 (Eur J Med Chem, 2021)
